From PubChem
A selection: hits, their analogues and other compounds. The true share with any hit is near 1.8%.
NR1D1 modulator: modulates human Rev-erb alpha binding to DNA. activity, % at 10 µM. 0.79% of 370,000 active. P20393. Rev-erbα–FITC-DNA binding, fluorescence polarization, 90 min;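 active = activity above about 14%, limit read from the data; passing the limit was not always enough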
PG9 binder: PG9 antibody binding by small molecule. TR-FRET gp120-PG9 antibody binding. AID 624416. inhibition, % at 6.7 µM. 0.43% of 360,000 active; in the data active = inhibition above about 8.5%
GalR3 antagonist: blocks the human galanin receptor 3; HEK293 GalR3-CNG cAMP membrane potential fluorescence; galR3 body fused to GalR1 C-terminus; O60755; 0.44% of 360,000 active; AID 651719; inhibition, % at 3 µM;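 active = inhibition above the screen-wide average plus 3 SD, cut at about 13% in these data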;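 note: forskolin and galanin both at EC90 stimulate the cells; cAMP rise reported by CNG channel membrane potential dye signal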
Target sequence (O60755 1-299 limits assumed): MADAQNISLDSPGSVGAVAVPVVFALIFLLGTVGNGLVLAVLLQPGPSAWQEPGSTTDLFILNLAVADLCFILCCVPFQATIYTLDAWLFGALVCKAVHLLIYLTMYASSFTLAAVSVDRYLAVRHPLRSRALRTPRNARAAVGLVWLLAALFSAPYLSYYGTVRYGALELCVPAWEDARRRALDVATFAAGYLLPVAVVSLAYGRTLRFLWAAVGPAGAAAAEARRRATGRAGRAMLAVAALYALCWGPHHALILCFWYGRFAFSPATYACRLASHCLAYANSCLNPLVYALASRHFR
NR2E3 ag-1: activates human NR2E3 receptor | Q9Y5X4 | CHO-S Gal4-NCOR/VP16-NR2E3 two-hybrid, luciferase | inhibition of corepressor binding, % at 3.98 µM | 0.35% of 360,000 active;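 active = inhibition above the mean of all tested compounds plus 3 SD, cut at about 70% in these data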;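 note: higher means lower luciferase signal from less NR2E3 corepressor binding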
NR2E3 ag-2: agonists of human nuclear receptor NR2E3 | 0.12% of 320,000 active | GST-NR2E3/biotin-RetCOR TR-FRET, 1536-well | AID 2300 | inhibition of corepressor binding, % at 4.78 µM;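 active = percent inhibition above the cutoff of mean plus 3 SD of all tested compounds, set per screening campaign, cut at about 20% in these data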
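System: GST-NR2E3 and biotin-RetCOR proteins; probe or stimulus: 7 nM biotin-RetCOR; doses: compound at 4.8 µM, single dose; schedule: Compound–protein incubation for 5 h at 4 °C; detection: time-resolved FRET; read-out: percent inhibition; controls: biotin wells as high control, 0.6% DMSO wells as low control; format: 1536-well plates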
PG9 binder conf: PG9 antibody binding, confirmed; shares compounds with PG9 binder; TR-FRET PG9 antibody binding, biochemical; inhibition, % at 6.7 µM; 90% of 1,500 active; in the data active = inhibition above about 9%
PGV04 Ab binding: binds control antibody PGV04 in PG9 binder counter-screen; inhibition, % at 6.7 µM; 95% of 1,500 active; TR-FRET PGV04 antibody-gp120 binding, biochemical; shares compounds with PG9 binder; in the data active = inhibition above about 9.5%
PG9 binder DR: PG9 antibody binding, dose response; shares compounds with PG9 binder; TR-FRET PG9 antibody-gp120 binding inhibition; IC50, µM; 95 tested, under 10 active; in the data active = IC50 below about 10 µM
PGV04 binding DR: counter-screen for PG9 binders: binding to control antibody PGV04; 20% of 95 active; IC50, µM; TR-FRET binding to control antibody PGV04; shares compounds with PG9 binder; AID 651937
PG126 DR counter: binds control antibody PG126 in PG9 counter-screen; 20% of 95 active; AID 651939; IC50, µM; TR-FRET binding to antibody PG126, counterscreen; shares compounds with PG9 binder
Hits are given with their value. Cut-off read from the data, not from the text of the source, unless noted: active = IC50 below about 9 µM; inactive = the rest.

Results for O=C(CSc1nc(-c2ccccc2)nc2ccccc12)Nc1cccc(C(=O)O)c1 ?
NR1D1 modulator: inactive; PG9 binder: 15.6; GalR3 antagonist: inactive; NR2E3 ag-1: inactive; NR2E3 ag-2: inactive; PG9 binder conf: 14.9; PGV04 Ab binding: 22.0

How did CCCCC(=O)Nc1nn(CC)c2nc3c(C)cccc3cc12 do in these assays?
NR1D1 modulator: inactive; PG9 binder: 9.7; GalR3 antagonist: inactive; NR2E3 ag-1: inactive; NR2E3 ag-2: inactive; PG9 binder conf: 11.0; PGV04 Ab binding: 15.0

What do the screens show for `Cc1cc(C)c2c(=N)c3ccccc3n(CCCCCCCCn3c4ccccc4c(=N)c4c(C)cc(C)nc43)c2n1`?
NR1D1 modulator: inactive; PG9 binder: 9.7; GalR3 antagonist: inactive; NR2E3 ag-1: inactive; PG9 binder conf: 28; PGV04 Ab binding: 33

How did Nc1[nH]c(C(=O)c2ccccc2)c(-c2cccc3ccccc23)c1C(=O)NC1CCCCC1 do in these assays?
NR1D1 modulator: inactive; PG9 binder: inactive; GalR3 antagonist: inactive

How did COc1ccccc1NC(=O)c1nnn(CC(=O)Nc2cc(C)cc(C)c2)c1N do in these assays?
NR1D1 modulator: inactive; PG9 binder: inactive; GalR3 antagonist: inactive; NR2E3 ag-1: inactive; NR2E3 ag-2: inactive

What do the screens show for `CCCCS(=O)(=O)N1C2=NC3=C(C(=O)N(CCOC)C3=O)C3N(C)c4ccccc4[C@]23C[C@H]1CO` (some centres undefined)?
NR1D1 modulator: inactive

What do the screens show for `CN(CC(=O)Nc1cccc(F)c1)C(=O)c1ccc(N2CCCCCC2)c([N+](=O)[O-])c1`?
NR1D1 modulator: inactive; PG9 binder: inactive; GalR3 antagonist: inactive; NR2E3 ag-1: inactive; NR2E3 ag-2: inactive

Results for CCn1c(=S)[nH]c2c(c1=O)C(C)(C)Cc1ccccc1-2 ?
NR1D1 modulator: inactive; PG9 binder: 24; GalR3 antagonist: inactive; NR2E3 ag-1: inactive; PG9 binder conf: 14; PGV04 Ab binding: 12; PG9 binder DR: inactive; PGV04 binding DR: inactive; PG126 DR counter: inactive

What do the screens show for `CCOC(=O)CCc1c(C)c(C#N)c2nc3ccccc3n2c1-n1cnc2ccccc21`?
NR1D1 modulator: inactive; PG9 binder: 17; GalR3 antagonist: inactive; NR2E3 ag-1: inactive; NR2E3 ag-2: inactive; PG9 binder conf: 22; PGV04 Ab binding: 27

How did Cn1ncc(Cl)c1C(=O)Nc1sc2c(c1C(N)=O)CCC2 do in these assays?
NR1D1 modulator: inactive; PG9 binder: 8.7; GalR3 antagonist: inactive; NR2E3 ag-1: inactive; NR2E3 ag-2: inactive; PG9 binder conf: 12; PGV04 Ab binding: 29

What do the screens show for `O=S(=O)(c1ccc(F)c(F)c1F)N1CCN(c2ncnc3sccc23)CC1`?
NR1D1 modulator: inactive; PG9 binder: 10.5; GalR3 antagonist: inactive; NR2E3 ag-1: inactive; PG9 binder conf: inactive; PGV04 Ab binding: 15.7

Results for COCCNC(=O)c1c[nH]c2ccc(S(=O)(=O)Nc3ccc(F)cc3F)cc2c1=O ?
NR1D1 modulator: inactive; PG9 binder: 9.3; GalR3 antagonist: inactive; NR2E3 ag-1: inactive; NR2E3 ag-2: inactive; PG9 binder conf: 22; PGV04 Ab binding: 22; PG9 binder DR: inactive; PGV04 binding DR: inactive; PG126 DR counter: inactive

How did CSc1ccc(S(=O)(=O)Nc2ccccc2C(=O)N2CCOCC2)cc1 do in these assays?
NR1D1 modulator: inactive; PG9 binder: 8.8; GalR3 antagonist: inactive; NR2E3 ag-1: inactive; NR2E3 ag-2: inactive; PG9 binder conf: 22; PGV04 Ab binding: 22; PG9 binder DR: inactive; PGV04 binding DR: inactive; PG126 DR counter: inactive

Results for CCCCc1nc2sc3c(SCC(=O)NCc4ccco4)ncnc3c2c2c1CCC2 ?
NR1D1 modulator: inactive; PG9 binder: 84; GalR3 antagonist: inactive; NR2E3 ag-1: inactive; NR2E3 ag-2: inactive; PG9 binder conf: 87; PGV04 Ab binding: 82; PG9 binder DR: 3.3; PGV04 binding DR: 1.5; PG126 DR counter: 1.7

How did CCOC(=O)C(C(C)=O)c1c(Br)c(O)c(O)c2c(C(=O)c3ccc(C)cc3)coc12 (centres undefined) do in these assays?
NR1D1 modulator: inactive; PG9 binder: 9.4; GalR3 antagonist: inactive; NR2E3 ag-1: inactive; NR2E3 ag-2: inactive; PG9 binder conf: 18; PGV04 Ab binding: 19

How did O=c1[nH]c(SCc2ccc(Cl)cc2)nc2ccccc12 do in these assays?
NR1D1 modulator: inactive; PG9 binder: inactive; GalR3 antagonist: inactive; NR2E3 ag-1: inactive; NR2E3 ag-2: inactive

What do the screens show for `O=c1[nH]c(SCc2nc3ccccc3c(=O)n2-c2ccccc2)nc2ccccc12`?
NR1D1 modulator: inactive; PG9 binder: 13.0; GalR3 antagonist: inactive; NR2E3 ag-1: inactive; NR2E3 ag-2: inactive; PG9 binder conf: 21.7; PGV04 Ab binding: 27.5

What do the screens show for `COC(=O)[C@]12C[C@H](CC(=O)NCC3CCCCC3)C(=O)N(CCc3ccc(OC)c(OC)c3)C1=C[C@H](COCc1ccccc1)O[C@@H]2C`?
NR1D1 modulator: inactive

What do the screens show for `CC(C)n1nnnc1C1(C)Cn2nccc2C(=O)N1Cc1cccc(C(F)(F)F)c1` (centres undefined)?
NR1D1 modulator: inactive

How did O=C1C(=O)N(CCCN2CCOCC2)C(c2ccc(F)cc2)/C1=C(\O)c1ccc2c(c1)OCCO2 (centres undefined) do in these assays?
NR1D1 modulator: inactive; PG9 binder: 9.4; GalR3 antagonist: inactive; NR2E3 ag-1: inactive; NR2E3 ag-2: inactive; PG9 binder conf: 21.4; PGV04 Ab binding: 23.9

How did COc1ccc(NC(=O)c2oc3ccccc3c2NC(=O)C2CC2)cc1 do in these assays?
NR1D1 modulator: inactive; PG9 binder: 12; GalR3 antagonist: inactive; NR2E3 ag-1: inactive; NR2E3 ag-2: inactive; PG9 binder conf: 9.0; PGV04 Ab binding: inactive; PG9 binder DR: inactive; PGV04 binding DR: inactive; PG126 DR counter: inactive

How did Cn1c2ccccc2c(=O)c2ccc(C#Cc3ccccn3)cc21 do in these assays?
NR1D1 modulator: inactive; PG9 binder: 49.7; GalR3 antagonist: inactive; NR2E3 ag-2: inactive; PG9 binder conf: 57.1; PGV04 Ab binding: 78.8

How did COC(=O)[C@]1(CNS(=O)(=O)c2ccc(F)cc2)CC(=O)N(C)[C@@H]1c1ccccc1 do in these assays?
NR1D1 modulator: inactive

What do the screens show for `C=CCN(CC#Cc1ccccc1)Cc1ccc(OC)cc1OC`?
NR1D1 modulator: inactive

What do the screens show for `O=c1[nH]c2cc([N+](=O)[O-])ccc2c2ccccc12`?
NR1D1 modulator: inactive; PG9 binder: inactive; GalR3 antagonist: inactive; NR2E3 ag-1: inactive

How did COC(=O)[C@]12C[C@H](CC(=O)N3CCN(C(=O)c4ccco4)CC3)C(=O)N(Cc3ccco3)C1=C[C@H](COCc1ccccc1)O[C@@H]2C do in these assays?
NR1D1 modulator: inactive
